Assay results of several laboratories.
Organism: Staphylococcus aureus
Observed: microbial growth

Structure (SMILES) | method | strain | time | notes | MIC
c1ccc(CCOC2CCCc3c2[nH]c2ccccc32)cc1 (stereo not shown) | broth dilution | VISA | – | – | > 16 µg/mL
CCCCCCC#Cc1cncc(-c2nnc(Sc3ccc([N+](=O)[O-])cc3[N+](=O)[O-])n2C)c1 | – | MRSA | – | drug-resistant strain | ≥ 20 µg/mL
Cc1ccc2nc(-c3cccc(O)c3)[nH]c2c1 | broth dilution | ATCC43300 MRSA | – | drug-resistant strain | 64 µg/mL
CO[C@H]1[C@H](O[C@H]([C@H]2O[C@@H](n3ccc(=O)[nH]c3=O)[C@H](O)[C@@H]2O)[C@H](NCCCNC(=O)[C@@H](NC(=O)[C@@H](NC(=O)N[C@H](C(=O)O)C(C)C)[C@@H]2CCN=C(N)N2)[C@@H](OC(=O)CCCCCCC(C)C)C(C)C)C(=O)O)O[C@H](CN)[C@H]1O | – | NEWMAN | – | – | > 32 µg/mL
C=CCCCCCCCCC(=O)C(F)(F)P(=O)(O)O | – | ATCC33591 MRSA | – | drug-resistant strain | > 200 µg/mL
CCOC(=O)c1cc(-c2cccc(NC(=O)Nc3ccc(Cl)c(Cl)c3)c2)on1 | broth dilution | ATCC29213 | – | – | > 64 µg/mL
CCCCCCCCCCCCCCCC(=O)NP(=O)(O)O | – | ATCC33591 MRSA | – | drug-resistant strain | 200 µg/mL
COC(=O)c1cc(-c2cccc(NC(=O)Nc3ccc(C)c(Cl)c3)c2)on1 | broth dilution | ATCC29213 | – | – | > 64 µg/mL
Fc1ccc(-c2nc3ccccc3[nH]2)cc1 | broth dilution | ATCC43300 MRSA | – | drug-resistant strain | 512 µg/mL
COC(=O)c1cc(-c2cccc(NC(=O)Nc3cccc(Br)c3)c2)on1 | broth dilution | ATCC29213 | – | – | > 64 µg/mL
CCC1C(=NOCc2cc(-c3ccc(Cl)cc3)no2)CC(c2ccccc2)OC1c1ccccc1 (stereo not shown) | broth dilution | MTCC96 | 24 h | – | 50 µg/mL
Oc1cccc(-c2nc3ccccc3[nH]2)c1 | broth dilution | ATCC43300 MRSA | – | drug-resistant strain | 128 µg/mL
CCCCCCCCCCCC(=O)NP(=O)(O)O | – | ATCC33591 MRSA | – | drug-resistant strain | 200 µg/mL
Clc1ccc(-c2nc3ccccc3[nH]2)c(Cl)c1 | broth dilution | ATCC43300 MRSA | – | drug-resistant strain | 256 µg/mL
Cc1ccc2[nH]c3c(c2c1)CCCC3NCCc1ccc(O)cc1 (stereo not shown) | broth dilution | ATCC29213 | – | – | 16 µg/mL
CN[C@H](CC(C)C)C(=O)N[C@H]1C(=O)N[C@@H](CC(N)=O)C(=O)N[C@H]2C(=O)N[C@H]3C(=O)N[C@H](C(=O)N[C@H](C(=O)O)c4cc(O)cc(O)c4-c4cc3ccc4O)[C@H](O)c3ccc(c(Cl)c3)Oc3cc2cc(c3O[C@@H]2O[C@H](CO)[C@@H](O)[C@H](O)[C@H]2O[C@H]2C[C@](C)(N)[C@H](O)[C@H](C)O2)Oc2ccc(cc2Cl)[C@H]1O | – | BAA2312 | – | drug-resistant strain | 0.78 µg/mL
CN[C@H](CC(C)C)C(=O)N[C@H]1C(=O)N[C@@H](CC(N)=O)C(=O)N[C@H]2C(=O)N[C@H]3C(=O)N[C@H](C(=O)N[C@H](C(=O)O)c4cc(O)cc(O)c4-c4cc3ccc4O)[C@H](O)c3ccc(c(Cl)c3)Oc3cc2cc(c3O[C@@H]2O[C@H](CO)[C@@H](O)[C@H](O)[C@H]2O[C@H]2C[C@](C)(N)[C@H](O)[C@H](C)O2)Oc2ccc(cc2Cl)[C@H]1O | – | 147 | – | clinical isolate | 0.59 µM
O=[N+]([O-])c1ccc(-c2nc3cccc(O)c3[nH]2)o1 | broth dilution | ATCC700699 MRSA | – | drug-resistant strain | 2 µg/mL
CC[C@H]1OC(=O)[C@H](C)[C@@H](O[C@H]2C[C@@](C)(OC)[C@@H](O)[C@H](C)O2)[C@H](C)[C@@H](O[C@@H]2O[C@H](C)C[C@H](N(C)C)[C@H]2O)[C@](C)(O)C[C@@H](C)C(=O)[C@H](C)[C@@H](O)[C@]1(C)O | – | USA300 | – | – | 32 µg/mL
Cc1ccc2nc(-c3c(F)cccc3Cl)[nH]c2c1 | broth dilution | ATCC43300 MRSA | – | drug-resistant strain | 64 µg/mL
CC1(C)CC[C@]2(C(=O)O)CC[C@]3(C)C(=CC[C@@H]4[C@@]5(C)CC[C@H](O)C(C)(C)[C@@H]5CC[C@]43C)[C@@H]2C1 | – | 83254 | – | – | 64 µg/mL
C/C(=C\C(=O)OCCCCCCCCC(=O)O)C[C@@H]1OC[C@H](C[C@@H]2O[C@H]2[C@@H](C)[C@H](C)O)[C@@H](O)[C@H]1O | – | BAA1556 MRSA | – | drug-resistant strain | > 8000 µM
O=[N+]([O-])c1ccc(/C=N/Nc2nc(Nc3ccccc3)nc(N3CCOCC3)n2)o1 | – | – | – | – | 29 µM

Structure (SMILES) | method | strain | time | notes | MIC
CCOc1ccc(-c2nc3ccc(C)cc3[nH]2)cc1 | broth dilution | ATCC43300 MRSA | – | drug-resistant strain | 256 µg/mL
CCCCCCNC(=S)Nc1cccc(-c2cc(C(=O)OC)no2)c1 | broth dilution | ATCC29213 | – | – | > 64 µg/mL
NC[C@H]1O[C@H](O[C@H]2[C@H](O)[C@@H](O[C@H]3O[C@H](CO)[C@@H](O)[C@H](N)[C@H]3O)[C@H](N)C[C@@H]2N)[C@H](O)[C@@H](O)[C@@H]1O | – | USA300 | – | – | 256 µg/mL
CNC(=O)c1cc(Sc2ccc(NC(=S)Nc3ccc(Cl)c(C(F)(F)F)c3)cc2)ccn1 | – | NCTC8325 | – | – | 3 µM
CCCCCCCCCCCCCCCC(=O)NS(=O)(=O)Oc1ccc(OC)cc1 | – | ATCC33591 MRSA | – | drug-resistant strain | > 200 µg/mL
CN[C@H](CC(C)C)C(=O)N[C@H]1C(=O)N[C@@H](CC(N)=O)C(=O)N[C@H]2C(=O)N[C@H]3C(=O)N[C@H](C(=O)N[C@H](C(=O)O)c4cc(O)cc(O)c4-c4cc3ccc4O)[C@H](O)c3ccc(c(Cl)c3)Oc3cc2cc(c3O[C@@H]2O[C@H](CO)[C@@H](O)[C@H](O)[C@H]2O[C@H]2C[C@](C)(N)[C@H](O)[C@H](C)O2)Oc2ccc(cc2Cl)[C@H]1O | – | VRSA | – | drug-resistant strain | > 16 µg/mL
CN(C)[C@@H]1C(O)=C(C(N)=O)C(=O)[C@@]2(O)C(O)=C3C(=O)c4c(O)cccc4[C@@](C)(O)[C@H]3C[C@@H]12 | – | USA300 | – | – | 256 µg/mL
COC(=O)c1cccc(Oc2ccc(NC(=O)Nc3ccc(Cl)c(C(F)(F)F)c3)cc2)c1 | – | NCTC8325 | – | – | 0.5 µM
Clc1ccccc1-c1nc2ccccc2[nH]1 | broth dilution | ATCC43300 MRSA | – | drug-resistant strain | 128 µg/mL
CN[C@@H]1[C@H](O)[C@H](NC)[C@H]2O[C@@]3(O)C(=O)C[C@@H](C)O[C@H]3O[C@@H]2[C@H]1O | broth dilution | 8325 | – | – | 25 µg/mL
Cc1ccccc1-n1c(Cn2ncc3c(N)ncnc32)nc2cccc(C)c2c1=O | – | NCTC8325 | – | – | > 30 µM
COC(=O)c1cc(-c2cccc(NC(=O)Nc3ccc(F)c(F)c3)c2)on1 | broth dilution | ATCC29213 | – | – | > 64 µg/mL
Cc1ccc2nc(-c3ccco3)[nH]c2c1 | broth dilution | ATCC43300 MRSA | – | drug-resistant strain | 256 µg/mL
COC(=O)c1cc(-c2cccc(NC(=S)NC3CCCCC3)c2)on1 | broth dilution | ATCC29213 | – | – | > 64 µg/mL
CCCC(=O)CP(=O)(O)O | – | ATCC33591 MRSA | – | drug-resistant strain | > 200 µg/mL
CN[C@H](CC(C)C)C(=O)N[C@H]1C(=O)N[C@@H](CC(N)=O)C(=O)N[C@H]2C(=O)N[C@H]3C(=O)N[C@H](C(=O)N[C@H](C(=O)O)c4cc(O)cc(O)c4-c4cc3ccc4O)[C@H](O)c3ccc(c(Cl)c3)Oc3cc2cc(c3O[C@@H]2O[C@H](CO)[C@@H](O)[C@H](O)[C@H]2O[C@H]2C[C@](C)(N)[C@H](O)[C@H](C)O2)Oc2ccc(cc2Cl)[C@H]1O | – | USA300 | – | – | 1 µg/mL
CN[C@H](CC(C)C)C(=O)N[C@H]1C(=O)N[C@@H](CC(N)=O)C(=O)N[C@H]2C(=O)N[C@H]3C(=O)N[C@H](C(=O)N[C@H](C(=O)O)c4cc(O)cc(O)c4-c4cc3ccc4O)[C@H](O)c3ccc(c(Cl)c3)Oc3cc2cc(c3O[C@@H]2O[C@H](CO)[C@@H](O)[C@H](O)[C@H]2O[C@H]2C[C@](C)(N)[C@H](O)[C@H](C)O2)Oc2ccc(cc2Cl)[C@H]1O | broth dilution | ATCCBAA44 | – | drug-resistant strain | 1 µg/mL
CN[C@H](CC(C)C)C(=O)N[C@H]1C(=O)N[C@@H](CC(N)=O)C(=O)N[C@H]2C(=O)N[C@H]3C(=O)N[C@H](C(=O)N[C@H](C(=O)O)c4cc(O)cc(O)c4-c4cc3ccc4O)[C@H](O)c3ccc(c(Cl)c3)Oc3cc2cc(c3O[C@@H]2O[C@H](CO)[C@@H](O)[C@H](O)[C@H]2O[C@H]2C[C@](C)(N)[C@H](O)[C@H](C)O2)Oc2ccc(cc2Cl)[C@H]1O | broth dilution | ATCC29213 | – | – | 1 µg/mL
COC(=O)c1cc(-c2cccc(NC(=O)Nc3ccccc3OC)c2)on1 | broth dilution | ATCC29213 | – | – | > 64 µg/mL
CO[C@H]1/C=C/O[C@@]2(C)Oc3c(C)c(O)c4c(O)c(c(/C=N/N5CCN(C)CC5)c(O)c4c3C2=O)NC(=O)/C(C)=C\C=C\[C@H](C)[C@H](O)[C@@H](C)[C@@H](O)[C@@H](C)[C@H](OC(C)=O)[C@@H]1C | – | NEWMAN | – | – | 0.12 µg/mL
CCC(CC)c1cc(CCN2CCCN(Cc3ccc(C(F)(F)F)cc3)CC2)nc(-c2ccncc2)n1 | – | ATCCBAA1720 | – | drug-resistant strain, clinical isolate | 6 µg/mL
COC(=O)c1cc(-c2cccc(NC(=O)Nc3c(C)cccc3C)c2)on1 | broth dilution | ATCC29213 | – | – | > 64 µg/mL
COc1ccc(NC(=O)Nc2ccc(Cl)c(C(F)(F)F)c2)cc1 | – | NCTC8325 | – | – | 3 µM
